From ChEMBL document CHEMBL2057149 (J Med Chem, 2012) come the findings set out here.

Activity calls are given as the source filed them. No cut-off for these calls is given here.

Data set [1] has as its system Plasma. The experiment in a line: Anticoagulant activity in pooled human plasma assessed as prolongation of the recalcification time at 0.1 mg/ml by Heptest assay. The class given is ADME, cell-free. The essentials: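 Heptest clotting time in pooled normal human plasma; normal range 13–20 s. Values are the mean of two determinations.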
For data set [2], the target named is Vascular endothelial growth factor A (Homo sapiens) (UniProt P15692). The experiment in a line: Binding affinity to VEGF by surface plasmon resonance assay. For orientation: SPR reads the build-up and loss of mass on a sensor chip optically.
Data set [3] deals with HUVEC. The experiment in a line: Antiangiogenic activity in HUVEC cells assessed as inhibition of tube formation at 10 uM after 18 hrs by matrigel assay. The conditions noted are these: Homo sapiens. In kind it is functional. A digest of the protocol:
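HUVECs (passage 4 or 5, 70–80% confluent) suspended at 4 × 10⁵/mL in EGM2 with all supplements except heparin, mixed 1:1 with compound (final 10, 50 or 100 μM) in triplicate. Plated on growth factor-reduced Matrigel for 18 h. Branching nodes joining ≥3 tubules counted manually by phase-contrast microscopy. Reported as % inhibition versus untreated cells.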

The test system of data set [4] is HMVEC. The experiment in a line: Antiangiogenic activity in VEGF-stimulated HMVEC cells after 72 hrs by CellTiter assay. The class given is functional, cell-based. The conditions noted are these: Homo sapiens.
The test system of data set [5] is HUVEC. The experiment in a line: Antiangiogenic activity in FGF2-stimulated HUVEC cells after 72 hrs by CellTiter assay. The class given is functional, cell-based. As to conditions: Homo sapiens.
Data set [6] addresses Fibroblast growth factor 1 (Homo sapiens, UniProt P05230). The experiment in a line: Binding affinity to FGF-1 by surface plasmon resonance assay. A digest of the protocol:
(§1)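 Solution-affinity SPR on heparin-coated CM4 chips. FGF-1 measured in HBS-EP (10 mM HEPES pH 7.4, 150 mM NaCl, 3.0 mM EDTA, 0.005% polysorbate 20); FGF-2 measured in HBS-EP with 300 mM NaCl. Kd is the average of at least duplicate measurements ± SD.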

Data set [7] deals with Plasma. The experiment in a line: Anticoagulant activity in pooled human plasma assessed as activated partial thromboplastin time at 0.1 mg/ml. The class given is ADME, cell-free. A digest of the protocol:
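APTT of pooled normal human plasma measured with compound at 0–100 μg/mL in PBS on a ball coagulameter, using unfractionated heparin as the reference. Normal range 26–36 s; coefficient of variation 2% at 36 s and 5–7% at 90 s or above. Values are the mean of two determinations.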

Data set [8] relates to HUVEC. The experiment in a line: Antiangiogenic activity in VEGF-stimulated HUVEC cells after 72 hrs by CellTiter assay. In kind it is functional, cell-based. The conditions noted are these: Homo sapiens.
Data set [9] deals with Aorta. The experiment in a line: Antiangiogenic activity in Sprague-Dawley rat aorta assessed as inhibition of tube formation dosed daily at 10 uM measured up to 8 days by matrigel assay. The class given is functional. The essentials: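 Aortas from 6–10-week Sprague–Dawley rats were cut into 1 mm rings, bisected and embedded in Matrigel. Cultured in EBM-2 with 2% FCS and supplements except heparin, without exogenous growth factors. Compound was usually given at two concentrations within 1–50 μM from 10 mM PBS stocks, replenished every 48 h. Microvessels were scored 0–5 up to 8 days by two independent investigators.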

Data set [10] concerns HMVEC. The experiment in a line: Antiangiogenic activity in FGF1-stimulated HMVEC cells after 72 hrs by CellTiter assay. In kind it is functional, cell-based. As to conditions: Homo sapiens.
Data set [11] deals with HUVEC. The experiment in a line: Antiangiogenic activity in FGF1-stimulated HUVEC cells after 72 hrs by CellTiter assay. The class given is functional, cell-based. The conditions noted are these: Homo sapiens.
For data set [12], the target named is Fibroblast growth factor 2 (Homo sapiens, UniProt P09038). The experiment in a line: Binding affinity to FGF-2 by surface plasmon resonance assay. The essentials:
as §1

A further data set has as its target T1, Heparanase (Homo sapiens, UniProt Q9Y251).
T1 sequence (Q9Y251 whole entry): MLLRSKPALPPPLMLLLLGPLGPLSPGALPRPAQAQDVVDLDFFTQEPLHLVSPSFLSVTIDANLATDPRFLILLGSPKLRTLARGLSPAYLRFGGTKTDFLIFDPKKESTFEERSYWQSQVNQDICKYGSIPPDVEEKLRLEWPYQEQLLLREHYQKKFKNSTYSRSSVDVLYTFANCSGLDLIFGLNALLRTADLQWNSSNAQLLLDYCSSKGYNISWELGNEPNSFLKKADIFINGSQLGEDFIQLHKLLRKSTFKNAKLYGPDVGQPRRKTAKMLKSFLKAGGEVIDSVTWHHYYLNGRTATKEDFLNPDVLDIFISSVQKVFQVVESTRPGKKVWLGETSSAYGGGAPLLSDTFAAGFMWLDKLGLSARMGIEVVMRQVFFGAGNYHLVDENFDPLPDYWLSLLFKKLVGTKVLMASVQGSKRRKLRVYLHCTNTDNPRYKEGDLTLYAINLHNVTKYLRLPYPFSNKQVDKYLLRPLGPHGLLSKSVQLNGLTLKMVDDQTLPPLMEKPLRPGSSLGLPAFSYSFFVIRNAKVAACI
The experiment in a line: Inhibition of human recombinant heparanase after 2 to 24 hrs by WST1 dye based fondaparinux assay. (In general: Tetrazolium dyes change colour on reduction, which living cells bring about.)

Data set [13] has as its system HMVEC. The experiment in a line: Antiangiogenic activity in FGF2-stimulated HMVEC cells after 72 hrs by CellTiter assay. In kind it is functional, cell-based. The conditions noted are these: Homo sapiens.
Data set [14] concerns Aorta. The experiment in a line: Antiangiogenic activity in Sprague-Dawley rat aorta assessed as inhibition of tube formation measured up to 8 days by matrigel assay. In kind it is functional, tissue-based. As to conditions: 192 h. The essentials: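 Aortas from 6–10-week Sprague–Dawley rats cut into 1 mm rings, bisected and embedded in Matrigel. Cultured in EBM-2 with 2% FCS, supplements but no heparin and no added growth factor. Compound usually given at two concentrations within 1–50 μM (10 mM PBS stock), medium renewed every 48 h. Microvessels scored 0–5 up to 8 days by two independent observers.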

The subject of data set [15] is Aorta. The experiment in a line: Cytotoxicity against Sprague-Dawley rat aorta assessed as VEGF-induced microvessel formation measured 6 days post compound treatment grown on fresh medium containing VEGF. In kind it is tissue-based. As to conditions: 144 h. A digest of the protocol:
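Viability check on rat aortic ring cultures: after compound exposure, compound/medium withdrawn on day 6 or 7 and replaced with complete medium containing VEGF (typically 10 ng/mL) for up to 7 further days. Renewed microvessel sprouting taken as evidence of viable tissue.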

Data set [16] concerns HUVEC. The experiment in a line: Antiangiogenic activity in HUVEC cells assessed as inhibition of tube formation after 18 hrs by matrigel assay. In kind it is functional, cell-based. The conditions noted are these: Homo sapiens. A digest of the protocol:
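HUVECs at passage 4–5 (70–80% confluent) resuspended at 4 × 10⁵/mL in EGM2 with all supplements except heparin. Cells mixed with compound to final 10, 50 or 100 μM and plated in triplicate on growth-factor-reduced Matrigel for 18 h. Branching nodes joining three or more tubules counted by phase-contrast microscopy; percent inhibition versus untreated cells.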

Another data set relates to Rattus norvegicus. The experiment in a line: Elimination half life in Sprague-Dawley rat at 10 mg/kg, sc using [3H]-labeled compound administered as three bolus doses at 96 hrs interval. In kind it is ADME, organism-based. Also noted: dose 10 mg/kg, route subcutaneous. As to conditions: in vivo.

Fibroblast growth factor 2, sequence (P09038 143-288 limits assumed): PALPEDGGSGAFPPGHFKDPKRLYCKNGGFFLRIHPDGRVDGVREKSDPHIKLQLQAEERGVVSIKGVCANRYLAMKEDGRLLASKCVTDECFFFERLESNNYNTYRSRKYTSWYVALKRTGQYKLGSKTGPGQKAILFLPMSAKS
Fibroblast growth factor 1, sequence (P05230 whole entry): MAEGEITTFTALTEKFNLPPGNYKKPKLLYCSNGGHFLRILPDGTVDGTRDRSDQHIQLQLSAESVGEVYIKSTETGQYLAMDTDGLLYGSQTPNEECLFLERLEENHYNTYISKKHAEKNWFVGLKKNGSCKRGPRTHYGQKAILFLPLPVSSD

The term Kd denotes the concentration at which binding is half-saturated. The term inhibition denotes the drop in the measured response relative to a control, in per cent. By IC50 is commonly meant the point on the concentration scale where inhibition reaches its midpoint. The term Ki denotes the equilibrium dissociation constant of an inhibitor or competing ligand from its target. For `CC(C)CCC[C@@H](C)[C@H]1CC[C@H]2[C@@H]3CC[C@H]4C[C@@H](O[C@H]5O[C@H](COS(=O)(=O)[O-])[C@@H](OS(=O)(=O)[O-])[C@H](OS(=O)(=O)[O-])[C@@H]5O[C@H]5O[C@H](COS(=O)(=O)[O-])[C@@H](OS(=O)(=O)[O-])[C@H](O[C@H]6O[C@H](COS(=O)(=O)[O-])[C@@H](OS(=O)(=O)[O-])[C@H](O[C@H]7O[C@H](COS(=O)(=O)[O-])[C@@H](OS(=O)(=O)[O-])[C@H](OS(=O)(=O)[O-])[C@@H]7OS(=O)(=O)[O-])[C@@H]6OS(=O)(=O)[O-])[C@@H]5OS(=O)(=O)[O-])CC[C@]4(C)[C@H]3CC[C@]12C.[Na+].[Na+].[Na+].[Na+].[Na+].[Na+].[Na+].[Na+].[Na+].[Na+].[Na+].[Na+].[Na+]`, the Time in the data set on Plasma [1] is on record as 28 s. The values for the Kd in data set [2], in data set [6] and in [12] were 22 nM, 0.6 nM and 160 nM, respectively. In addition, the inhibition at 10 µM with HUVEC [3] is over 80%. The outcome in the data set on HMVEC [4], with HMVEC [10] and in the data set with HMVEC [13] was Active. The values for the IC50 in the data set with HUVEC [5], in the data set with HUVEC [8] and in the data set with HUVEC [11] were 800 nM, 1200 nM and 1290 nM, respectively. The APTT in the data set with Plasma [7] stood at 94 s. Besides, in the data set on Aorta [9], the “inhibition (INH)” value was over 80%. In addition, the Ki on Heparanase stood at 5.8 nM.
Take `CC(C)CCC[C@@H](C)[C@H]1CC[C@H]2[C@@H]3CC[C@H]4C[C@@H](O[C@@H]5O[C@H](COS(=O)(=O)[O-])[C@@H](O[C@H]6O[C@H](COS(=O)(=O)[O-])[C@@H](O[C@H]7O[C@H](COS(=O)(=O)[O-])[C@@H](O[C@H]8O[C@H](COS(=O)(=O)[O-])[C@@H](OS(=O)(=O)[O-])[C@H](OS(=O)(=O)[O-])[C@H]8OS(=O)(=O)[O-])[C@H](OS(=O)(=O)[O-])[C@H]7OS(=O)(=O)[O-])[C@H](OS(=O)(=O)[O-])[C@H]6OS(=O)(=O)[O-])[C@H](OS(=O)(=O)[O-])[C@H]5OS(=O)(=O)[O-])CC[C@]4(C)[C@H]3CC[C@]12C.[Na+].[Na+].[Na+].[Na+].[Na+].[Na+].[Na+].[Na+].[Na+].[Na+].[Na+].[Na+].[Na+]`: in the data set on Plasma [1], the Time is listed as 28.6 s. Also, the IC50 in the data set on Aorta [14] was 1100 nM; in the data set on HUVEC [16], 2000 nM. Also, the Kd in data set [2] came out at 28.9 nM; in data set [12], 390 nM. In addition, the inhibition at 10 µM with HUVEC [3] is over 80%. In addition, the outcome with HMVEC [4], with HMVEC [10] and with HMVEC [13] was Active. In addition, the APTT with Plasma [7] is on record as 71.9 s. In addition, the Activity entry in the data set with Aorta [15] is given as “Non-toxic”. The “inhibition (INH)” value in the data set with Aorta [9] was over 80%. Moreover, in the data set with Rattus norvegicus, the “beta t1/2” value was over 50 h.
As to `CC(C)CCC[C@@H](C)[C@H]1CC[C@H]2[C@@H]3CC[C@H]4C[C@@H](OCc5cn([C@@H]6O[C@H](COS(=O)(=O)[O-])[C@@H](O[C@H]7O[C@H](COS(=O)(=O)[O-])[C@@H](O[C@H]8O[C@H](COS(=O)(=O)[O-])[C@@H](O[C@H]9O[C@H](COS(=O)(=O)[O-])[C@@H](OS(=O)(=O)[O-])[C@H](OS(=O)(=O)[O-])[C@H]9OS(=O)(=O)[O-])[C@H](OS(=O)(=O)[O-])[C@H]8OS(=O)(=O)[O-])[C@H](OS(=O)(=O)[O-])[C@H]7OS(=O)(=O)[O-])[C@H](OS(=O)(=O)[O-])[C@H]6OS(=O)(=O)[O-])nn5)CC[C@]4(C)[C@H]3CC[C@]12C.[Na+].[Na+].[Na+].[Na+].[Na+].[Na+].[Na+].[Na+].[Na+].[Na+].[Na+].[Na+].[Na+]`, the Time with Plasma [1] amounted to 45.5 s. For the same molecule, the results for the Kd in data set [2], in data set [6] and in data set [12] were 95 nM, 9.7 nM and 390 nM, respectively. The outcome with HMVEC [4], in the data set on HMVEC [10] and in the data set on HMVEC [13] was Active. For the same molecule, the results for the IC50 in the data set with HUVEC [5], in the data set with HUVEC [8] and in the data set with HUVEC [11] were 640 nM, 2200 nM and 2300 nM, respectively. The APTT in the data set with Plasma [7] turned out to be 104 s. Moreover, in the data set with Aorta [9], the “inhibition (INH)” value is over 80%. Besides, the Ki on Heparanase is 3.7 nM.
